Data set [1] has as its system Rattus norvegicus. The data set is described as follows: Percent reversal of scopolamine-induced amnesia rat following 10 mg/kg i.p. It counts as functional. The note with it: route intraperitoneal. Summed up: (§1)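 Male Wistar rats, 200–220 g, acclimatised ≥1 week; one-trial step-through passive avoidance in two-compartment box with electrifiable grid floor. Scopolamine hydrobromide 0.66 mg/kg sc 60 min before learning, test compound or vehicle 30 min before scopolamine; 45 rats per experiment split into saline, scopolamine and treated groups. % amnesia reversal computed from group retention; Fisher's exact test versus scopolamine group.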

The subject of data set [2] is Rattus norvegicus. The data set is described as follows: Percent reversal of scopolamine-induced amnesia rat following 1.0 mg/kg i.p. The note with it: route intraperitoneal. The format is functional. The method in brief:
as §1

Data set [3] has as its system Rattus norvegicus. The data set is described as follows: Percent reversal of scopolamine-induced amnesia rat at 10 mg/kg po. It counts as functional. Summed up:
as §1

In data set [4] the test system is Rattus norvegicus. The data set can be described thus: Percent reversal of scopolamine-induced amnesia rat at 1.0 mg/kg po. The format is functional. Summed up: as §1
For data set [5], the system named is Rattus norvegicus. The data set is described as follows: Percent reversal of scopolamine-induced amnesia rat at 0.3 mg/kg ip. The format is functional. The note with it: route intraperitoneal. The method in brief: as §1
Data set [6] deals with Rattus norvegicus. The data set is described as follows: Tested for efficiency in responding in radial maze test in rat on the day before treatment at 1 mg/kg sc along with Scopolamine at 50 ug/kg sc. The format is functional. The following applies: route subcutaneous. The method in brief: (§2)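 Male Wistar rats (2 months old, 250 g), food-restricted to 80-85% body weight, were trained daily in an eight-arm radial maze to criterion (≤9 choices on 3 consecutive days). Scopolamine was given sc 60 min before testing and the test drug sc in saline 90 min before. Treatments were ≥3 days apart with retraining. Efficiency was scored as 8/total choices × 100.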

The subject of data set [7] is Rattus norvegicus. The data set is described as follows: Tested for efficiency in responding in radial maze test in rat on the day of treatment at 1 mg/kg sc along with Scopolamine at 50 ug/kg sc. It counts as functional. The following applies: route subcutaneous. The method in brief: as §2
Data set [8] relates to Rattus norvegicus. The data set is described as follows: Tested for efficiency in responding in radial maze test in rat on the day after treatment at 1 mg/kg sc along with Scopolamine at 50 ug/kg sc. It counts as functional. The note with it: route subcutaneous.
The subject of data set [9] is Rattus norvegicus. The data set can be described thus: Tested for running time in radial maze test in rat on the day before treatment at 1 mg/kg sc along with Scopolamine at 50 ug/kg sc. The format is functional. The note with it: route subcutaneous. Summed up:
(§3)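 Eight-arm radial maze in male Wistar rats (2 months old, 250 g) held at 80-85% body weight and trained to ≤9 choices for 3 consecutive days. Scopolamine was given sc 60 min pre-test and the drug sc in isotonic saline 90 min pre-test. Position was video-tracked. Mean running time (s) was total task time divided by number of choices.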

In data set [10] the test system is Rattus norvegicus. The data set is described as follows: Tested for running time in radial maze test in rat on the day after treatment at 1 mg/kg sc along with Scopolamine at 50 ug/kg sc. The format is functional. The following applies: route subcutaneous. Summed up:
as §3

Data set [11] deals with Rattus norvegicus. The data set is described as follows: Tested for running time in radial maze test in rat on the day of treatment at 1 mg/kg sc along with Scopolamine at 50 ug/kg sc. The note with it: route subcutaneous. It counts as functional. The method in brief: as §3
Data set [12] concerns Rattus norvegicus. The data set can be described thus: Percent reversal of scopolamine-induced amnesia rat at 30 mg/kg po. It counts as functional. Summed up: as §1
For data set [13], the system named is Rattus norvegicus. The data set can be described thus: Percent reversal of scopolamine-induced amnesia rat at 0.1 mg/kg ip. The format is functional. The note with it: route intraperitoneal. The method in brief: as §1
The subject of data set [14] is Rattus norvegicus. The data set can be described thus: Percent reversal of scopolamine-induced amnesia rat at 0.3 mg/kg po. The format is functional. Summed up:
as §1

Data set [15] deals with Rattus norvegicus. The data set can be described thus: Tested for running time in radial maze test in rats on the day of treatment at 1 mg/kg sc along with Scopolamine at 50 ug/kg sc. It counts as functional. The note with it: route subcutaneous. The method in brief: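 Male Wistar rats (2 months, 250 g) food-restricted to 80–85% body weight, trained in eight-arm radial maze to criterion (≤9 choices, 3 consecutive days). Scopolamine 50 μg/kg sc 60 min and compound (saline, 2 mL/kg) 90 min before test; mean running time = total running time/total choices, video-tracked; compared with performance on days before and after treatment.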

Data set [16] is described as follows: Basicity was assessed from pKB. It counts as ADME.

For `CC(=O)N1C(=O)CN2C(=O)CCC21` (stereo not drawn), the Reversal in data set [1] and in data set [2] was 0% each time.
With `CCOC(=O)CN1C(=O)CN2C(=O)CCC12` (stereo not drawn), the figures for the Reversal in data set [1] and in [2] were 0% and 3%, respectively.
`O=C1CN2C(=O)CCC2(C(=O)O)N1` (stereo not drawn): the Reversal in data set [1] is listed as 53%; in [2] it was 14%; in data set [3], 33%; in data set [4], 1%.
Take `O=C1CN2C(=O)CCCCC2N1` (stereo not drawn): the Reversal in data set [1] was determined as 12%; in data set [2], 22%.
On to `NC(=O)C12CCC(=O)N1CC(=O)N2` (stereo not drawn), for which the Reversal in data set [1] is 38%; in data set [2] it was 62%; in [3], 0%; in data set [5] it was 38%; in data set [4], 0%.
Regarding `CN1[C@@H]2C[C@@H](OC(=O)[C@H](CO)c3ccccc3)C[C@H]1[C@@H]1O[C@@H]12` [SCOPOLAMINE], the Efficiency was found to be 87.3% in [6], 63.9% in [7] and 83.9% in data set [8]. Moreover, the figures for the Time in data set [9], in data set [10] and in data set [11] were 14.3 s, 19.6 s and 34.6 s, respectively.
Regarding `O=C1NC2CCC(=O)N2C1CO` (stereo not drawn), the Reversal turned out to be 38% in data set [2]; 42% in data set [3]; 30% in data set [5]; 0% in data set [12]; 0% in data set [4]; 3% in [13].
For `O=C1CCC2N1CC(=O)N2C(=O)OCc1ccccc1` (stereo not drawn), the results for the Reversal in [1] and in data set [2] were 12% and 31%, respectively.
Take `O=C1CN2C(=O)CCC2N1` (stereo not drawn) [DIMIRACETAM]: the values for the Efficiency in [6], in [7] and in [8] were 96.3%, 75.6% and 88.6%, respectively. Besides, the Reversal in data set [1] came out at 70%; in data set [2], 68%; in data set [14], 28%; in [3], 60%; in data set [5], 16%; in data set [12] it was 40%. Also, the Reversal in data set [4] is on record as 75%. Moreover, the Time is on record as 34.6 s in data set [15], 16.6 s in data set [9] and 19.6 s in [10].
Regarding `O=C1NC2CCC(=O)N2[C@@H]1Cc1ccccc1` (stereo partly drawn), the Reversal in data set [1] is reported as 0%; in data set [2] it was 19%; in data set [5], 42%; in data set [13] it was 15%.
Turning to `C[C@H]1C(=O)NC2CCC(=O)N21` (stereo partly drawn), the Reversal came out at 3% in data set [1], 52% in data set [2] and 0% in data set [5].
Regarding `NC(=O)CN1CC(O)CC1=O` (stereo not drawn) [OXIRACETAM], the Reversal in data set [1] was determined as 53%; in data set [2], 12%; in [3] it was 27%; in data set [12] it was 69%.
In the case of `CCN1C(=O)CN2C(=O)CCC12` (stereo not drawn), the Reversal in data set [1] and in [2] was 0% each time.
`CC1C(=O)NC2CCC(=O)N21` (racemic): the Reversal is reported as 38% in data set [1], 38% in data set [2], 33% in data set [3] and 9% in data set [4].
For `CC(C)CC1C(=O)NC2CCC(=O)N21` (stereo not drawn), the values for the Reversal in [1] and in data set [2] were 0% and 3%, respectively.
Regarding `CCOC(=O)C12CCC(=O)N1CC(=O)N2` (stereo not drawn), the Reversal was determined as 62% in data set [1], 25% in data set [2], 0% in data set [3] and 0% in data set [4].
On to `CC12CCC(=O)N1CC(=O)N2` (stereo not drawn), for which the Reversal in data set [1] is 46%; in data set [2], 40%; in data set [3], 0%; in data set [5] it was 0%; in data set [12] it was 26%.
On to `O=C1CN2C(=O)CCCC2N1` (stereo not drawn), for which the Reversal in data set [1] is reported as 27%; in data set [2] it was 27%; in [3], 0%; in [4] it was 0%.
One may read the pKB as the negative decadic logarithm of the KB, by convention in mol/L. A low value points to a large KB. In data set [16], `NC(=O)CNCc1ccccc1` yielded a pKB of 7.2.
`NC(=O)CN1C(=O)CN2C(=O)CCC12` (stereo not drawn): the Reversal stood at 62% in data set [1], 49% in [2], 9% in data set [3] and 0% in [4].
Turning to `CC1C(=O)NC2(C)CCC(=O)N12` (racemic), the Reversal in data set [1] (10 mg/kg) was found to be 0%; in [2] (1 mg/kg), 38%; in [3] (10 mg/kg), 42%; in data set [5] (0.3 mg/kg), 30%; in data set [4] (1 mg/kg) it was 17%.
Turning to `O=C1NC2CCC(=O)N2[C@H]1Cc1ccccc1` (stereo partly drawn), the Reversal in data set [1] was 0%; in [2], 53%; in [14] it was 0%; in data set [3], 0%; in data set [5], 53%; in [12], 7%. In addition, the Reversal in data set [4] is recorded as 42%; in data set [13] it was 0%.
`CC1C(=O)NC2(C)CCC(=O)N12` (stereo in doubt; 18 (S)): the Reversal is 44% in data set [1] (10 mg/kg); 65% in data set [2] (1 mg/kg); 26% in data set [3] (10 mg/kg); 10% in [5] (0.3 mg/kg); 37% in data set [12]; 21% in data set [4] (1 mg/kg).

(Values after ChEMBL document CHEMBL1126572, “Synthesis and pharmacological activity of a series of dihydro-1H-pyrrolo[1,2-a]imidazole-2,5(3H,6H)-diones, a novel class of potent cognition enhancers” (J Med Chem, 1993).)
